Reference: PubChem BioAssay
Unmarked numbers belong to inactive results. Results filed as inconclusive are left out. The source made the active and inactive calls.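 How the source made its calls, unless noted: active means viability increase at or above a cutoff of the median across tested compounds plus 3 SD (cut at about 8.5% in these data, passing the limit was not always enough); inconclusive means some gains above the cutoff, reason not given; inactive means the rest.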

Key:
[1] = OD615 S. cerevisiae growth inhibition, permissive medium, pilot counter-assay, permissive growth control for S. cerevisiae lifespan shortening project (AID 705;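 active means growth inhibition above 25% in both replicates, a cutoff set 3 SD above the mean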); conditions: OD615, 24 h, at 10 µM, active compounds read high
Method in brief: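 Timing: 24 h exposure, 30 °C / Material: Saccharomyces cerevisiae strain carrying genetically modified DeaD replicative-lifespan system / Signal: OD at 615 nm / Compound: 10 µM single dose, 0.25% DMSO / Medium: SC raffinose/galactose permissive medium / Evaluation: reduction in yeast growth (OD615)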

[2] = Restrictive medium S. cerevisiae growth inhibition, OD615, pilot screen of yeast lifespan reduction project, restrictive growth control (AID 706;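 active means growth inhibition above a set limit, 3 SD over mean compound inhibition, in both replicates, cut at about 43% in these data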;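 further: modified DeaD lifespan yeast strain shifted to restrictive glucose medium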); conditions: OD615, 48 h, at 10 µM, active compounds read high
Method in brief: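 System: Engineered S. cerevisiae DeaD strain | Detection: OD615 | Buffer or medium: CSMM-D glucose medium | Doses: 10 µM compound, 0.25% DMSO | Timing: 4 h pre-growth plus 48 h compound exposure, 30 °C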

[3] = viability gain of MRP-1-high H69AR cells under doxorubicin, pilot screen, MRP-1 activator project, CellTiter-Glo, duplicate (AID 807); conditions: H69AR viability with doxorubicin, CellTiter-Glo luminescence; at 10 µM; active compounds read high;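 further: compound pretreatment 18-22 h then 72 h combined with doxorubicin; 0% = doxorubicin alone and 100% = vehicle without doxorubicin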
[4] = growth suppression of beta-catenin knockout HCT116, pilot screen, human colon tumor cells (AID 823;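 active means cell viability at or below a set limit in both duplicate runs, the limit being the all-compound median minus 4 SD, cut at about 23% in these data, passing the limit was not always enough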;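 further: 0% = wells killed by 20 µM Hyamine and 100% = untreated DMSO cell wells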); conditions: CellTiter-Glo, 60 h, at 10 µM, active compounds read low
[5] = growth suppression of PTEN-deleted HCT116, pilot screen, cell-based, HCT116 clonal line, CellTiter-Glo (AID 824;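 active means viability at or below 27.92% in each of two runs, the all-compound median minus 4 SD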;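 further: 0% = 20 µM Hyamine control and 100% = vehicle cell control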); conditions: 60 h, at 10 µM, active compounds read low
[6] = inhibitors of the yeast RAM network, pilot screen, dse1pr::URA3 reporter, 5-FOA selection (AID 869;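 active means inhibition over a set limit, the all-compound mean plus 3 SD, in both replicate runs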;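 further: 0% = DMSO wells with no growth and 100% = 10 µM 1-NA-PP1 with full growth; RAM network block rescues cells from 5-FOA so hits raise OD615 growth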); conditions: S. cerevisiae dse1pr::URA3 5-FOA growth, OD615, 2 d; at 10 µM; active compounds read high; strain carries analog-sensitive mutant Cbk1 kinase
[7] = RAM signaling pathway blockade in yeast – S. cerevisiae, Pdr1DBD-CYC8 efflux-inhibited sensitized strain, primary screen (AID 1298;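 active means RAM network inhibition above 8.4% in each of two replicates, 3 SD over the compound average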;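 further: 0% = DMSO untreated cells without growth and 100% = 10 µM 1-NA-PP1 full growth; higher means more yeast growth rescued from 5-FOA killing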); conditions: S. cerevisiae cbk1-as DSE1-URA3 strain, 5-FOA growth OD615, 2 d; at 50 µM; active compounds read high

| SMILES | growth inhibition [1] | growth inhibition [2] | viability increase [3] | viability [4] | viability [5] | inhibition [6] | RAM network inhibition [7] |
| --- | --- | --- | --- | --- | --- | --- | --- |
| O=S(=O)(c1ccccc1)N1CCN(C2CCN(Cc3ccccc3)CC2)CC1 | -10.8% | -0.305% | -1.86% | 90.3% | 94.4% | 0.155% | 2.72% |
| O=C(Nc1ncc(Br)s1)C(Cc1ccccc1)n1cccc1 (stereo not drawn) | -17.7% | -13.6% | -6.2% | 63.7% | 58% | 2.83% | -0.21% |
| Cn1c(=O)c2cc(S(=O)(=O)NC(C(=O)NCc3cccnc3)c3ccccc3)ccc2n(C)c1=O (stereo not drawn) | -17% | -18.3% | -1.54% | 91.2% | 94.2% | 1.32% | 1.81% |
| CCCCCn1c(CNC(=O)CCC)nc2ccccc21 | -7.29% | -2.36% | -2.97% | 101% | 96.4% | 2.5% | 0.64% |
| CC1(C)CC(=O)C=C(NCCc2ccc(S(N)(=O)=O)cc2)C1 | -8.44% | -12% | -0.64% | 94.3% | 96.2% | 1.18% | 1.82% |
| CC(=O)N1c2ccccc2N(Cc2ccc(C)cc2C)C(=O)C1(C)C | -6.6% | 5.81% | -6.55% | 16% (active) | 20.7% (active) | 1.14% | 9.4% |
| Cc1ccc(C(C)C)c(OCC(=O)N2CCOCC2)c1 | -10.1% | -20.3% | -0.67% | 99.3% | 91.4% | 1.69% | 1.97% |
| CCOc1ccc(N2CC(C(=O)NCCC3=CCCCC3)CC2=O)cc1 (stereo not drawn) | -1.23% | -18.5% | 0.15% | 99.6% | 93.8% | 0.36% | 3.96% |
| Cc1ccc(-c2cc(C(F)(F)F)n3ncc(C(=O)NCc4ccco4)c3n2)cc1 | -5.88% | -12.6% | -5.85% | 74% | 75.4% | 2.67% | 3.41% |
| NC(=O)C1CCN(C(=O)c2ccc(CS(=O)(=O)c3c(Cl)cccc3Cl)o2)CC1 | -1.46% | -0.415% | -0.98% | 109% | 98.3% | 1.49% | 1.38% |
| O=C(CC1CCCCC1)NCCCN1CCOCC1 | 1.88% | -3.55% | 1.14% | 92% | 102% | 1.58% | 1.38% |
| C=CCn1c(=NC(=O)C2CC2)sc2cc(NC(C)=O)ccc21 | -3% | -3.58% | -4.77% | 95.7% | 101% | 0.675% | 0.32% |
| COc1ccc(OC)c2c1sc(=NC(=O)CN1C(=O)CCC1=O)n2C | -3.75% | 5.91% | -1.92% | 92.7% | 87.4% | 1.16% | 2.41% |
| CC1(C)C(=O)OC(C(=O)c2ccccc2)C(C)(C)C1=O (stereo not drawn) | -7.95% | -6.81% | 0.07% | 105% | 94.8% | 0.83% | 2.22% |
| COC(=O)c1ccc2c(c1)N(Cc1nc(-c3cccc(C)c3)oc1C)C(=O)C1CCCN21 (stereo not drawn) | -13% | -8.79% | -2.37% | 92% | 84.3% | 2.06% | 5.71% |
| Cc1c(-n2cc(C(=O)O)c(=O)c3cc(F)c(N4CCCC4)c(F)c32)c(=O)n(-c2ccccc2)n1C | -5.81% | -11.4% | -2.19% | 98.8% | 87.8% | 2.6% | 5.65% |
| COc1ccc(N2CCN(S(=O)(=O)c3cccc4cccnc34)CC2)cc1 | -3.57% | 8.34% | -2.89% | 84.9% | 83.6% | 0.47% | 3.66% |
| Cc1ccccc1-c1nc(CS(=O)CC(=O)NCc2ccccc2)c(C)o1 (stereo not drawn) | 0.295% | 7.02% | 1.37% | 101% | 101% | 0.655% | 4% |
| O=C(CN1CCOc2ccccc21)N1CCCC1 | -21.1% | -8.8% | -5.56% | 100% | 90.5% | 0.98% | 1.32% |
| COC(=O)c1cn(NC(=O)CC2CCCCC2)c(=O)c2ccccc12 | 7.57% | 1.75% | 0.01% | 94% | 91.7% | 0.24% | 2.22% |
| CC(C)NC(=O)NC(=O)COc1ncnc2sccc12 | -4.68% | -7.55% | -1.28% | 97.6% | 105% | 1.22% | 2.67% |
| C(=N\n1cnnc1)/C1CCCCC1 | -4.95% | -1.24% | -2.8% | 101% | 98.4% | 0.19% | 6.93% |
| CN=C(NC)SC1CC(=O)N(c2ccccc2)C1=O (stereo not drawn) | -8.98% | -4.91% | 1.47% | 109% | 101% | 0.305% | 1.02% |
| COC(=O)c1c(C)oc2ccc(OC(=O)c3cccs3)cc12 | 4.65% | -15% | 1.81% | 96.3% | 99.5% | 0.81% | 0.1% |
